Bioassay records from PubChem BioAssay.
CSN inh – blocks human CSN-mediated cullin deneddylation; inhibition, % at 12.5 µM; 0.38% of 360,000 active; Purified CSN, SCF-Nedd8-OG deneddylation, fluorescence polarization; Q92905;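 active means pattern-corrected inhibition above about 35%, with an unprinted fluorescence ratio check between 0.5 and 1.5, limit read from the data, passing the limit was not always enough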
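Detection – fluorescence polarization · System – HEK293T-derived human Csn5 enzyme · Controls – substrate-only high control, full reaction low control · Timing – 90 min, room temperature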
DNMT1 block – inhibitors of human DNMT1; 0.83% of 360,000 active; DNMT1 molecular beacon, Hinp1I cleavage, fluorescence; inhibition (reported as % activation of signal), % at 10 µM; P26358; in the data active means inhibition above about 50%
SUMO1-SIM PPI – SUMO1-SIM interaction modulation; P63165; SUMO1 binding to a labelled peptide, TR-FRET, 1 h; inhibition, % at 20 µM; 0.33% of 360,000 active; AID 602429; in the data active means inhibition above about 37%
Target sequence (P63165 whole entry, looked up): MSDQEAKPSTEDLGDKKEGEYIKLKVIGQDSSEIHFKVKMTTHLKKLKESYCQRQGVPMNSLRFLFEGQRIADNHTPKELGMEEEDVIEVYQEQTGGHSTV
STEP block – blocks human striatal-enriched tyrosine phosphatase | P54829 | recombinant STEP, OMFP fluorogenic substrate, fluorescence | inhibition, % at 20 µM | 0.25% of 360,000 active;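 active means inhibition at 20 µM, scaled per plate between control wells, above about 37%, limit read from the data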
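Measure: Control-normalized % inhibition with plate pattern correction | Test system: STEP phosphatase, cell-free reaction | Medium: pH 6.0 Bis-Tris with DTT and Tween 20 | Technique: Fluorescence, 480/540 nm | Times: Reaction 20 min, ambient temperature | Doses: Single compound dose of 20 µM, 1% DMSO final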
Scp-1 inhibitor – blocks human Scp-1 phosphatase activity. Q9GZU7. Recombinant Scp1, phosphopeptide, malachite green phosphate absorbance. inhibition, % at 20 µM. 0.88% of 340,000 active;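 active means inhibition above about 50% at 20 µM, limit read from the data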
Target sequence (Q9GZU7 76-261 limits assumed): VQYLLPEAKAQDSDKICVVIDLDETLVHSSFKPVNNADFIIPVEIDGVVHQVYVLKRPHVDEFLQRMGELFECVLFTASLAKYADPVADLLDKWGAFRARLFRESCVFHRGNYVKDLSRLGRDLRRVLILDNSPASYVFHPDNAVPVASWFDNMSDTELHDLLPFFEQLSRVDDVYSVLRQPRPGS
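Material – SCP-1 phosphatase catalytic domain, residues 76-261 · Buffer or medium – Acidic Tris acetate buffer with magnesium and detergent · Also added – Phospho 17-mer peptide substrate · Compound – single 20 µM dose, 1% DMSO · Times – 45 min room-temperature reaction, 5 min colour, 30 min stabiliser · Technique – Phosphate-binding colour reagent, absorbance read at 630 nm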
LMPTP inh – blocks human LMPTP phosphatase. P24666. recombinant LMPTP-A, OMFP fluorogenic substrate, fluorescence intensity. inhibition, % at 20 µM. 0.22% of 360,000 active;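 active means compounds that cut the enzyme signal by at least half of the control window in the single-dose screen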
Target sequence (P24666 whole entry, looked up): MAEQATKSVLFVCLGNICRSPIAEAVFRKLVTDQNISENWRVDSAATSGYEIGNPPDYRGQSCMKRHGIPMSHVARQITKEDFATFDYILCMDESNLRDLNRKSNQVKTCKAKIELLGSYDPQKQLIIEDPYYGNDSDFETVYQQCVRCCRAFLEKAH
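Assay system: LMPTP-A enzyme. Input: 0.625 nM LMPTP-A final. Probe or stimulus: 400 µM OMFP. Compound dosing: single 20 µM dose. Schedule: 50 min dark incubation at room temperature. Detection: fluorescence intensity of OMFP turnover product. Read-out: percent inhibition versus substrate-only and uninhibited controls. Benchmarks: no-enzyme low control, uninhibited high control.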
Scp1 confirm – Scp-1 (human) inhibition, single-dose confirmed; shares compounds with Scp-1 inhibitor; recombinant SCP-1 catalytic domain, phosphate release, malachite green absorbance; inhibition, % at 20 µM; 61% of 2,500 active; AID 540281
MG interference – interferes with malachite green readout, flagging false Scp-1 hits; shares compounds with Scp-1 inhibitor; apparent inhibition (interference), % at 20 µM; Colorimetric interference counterscreen, malachite green absorbance 630 nm; AID 540313; 2,500 tested, under 10 active;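 further: compounds added after enzyme reaction finished so only phosphate colour detection is probed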
Scp1 DSF – validation of human Scp-1 inhibitors by thermal shift binding; thermal shift relative to vanadate control, % at 40 µM; 25% of 1,500 active; shares compounds with Scp-1 inhibitor; Recombinant SCP1, Sypro Orange thermal shift Tm;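 active means substances whose mean melting-temperature shift, as a percentage of the reference inhibitor's shift, reaches about 5.3%, limit read from the data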
Numbers stand for hits; - = inactive; . = no result given. Compounds with a hit are over-represented: about 1.9% of the library has one in this group of screens.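 How the source made its calls, unless noted: active means inhibition of at least 30% at 20 µM; inactive means the rest.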

SMILES	CSN inh	DNMT1 block	SUMO1-SIM PPI	STEP block	Scp-1 inhibitor	LMPTP inh	Scp1 confirm	MG interference	Scp1 DSF
COCCN1C(=O)COc2ccccc2C1C(=O)NC(C)(C)C (stereo not drawn)	-	.	-	.	.	-	.	.	.
C[C@H](CCC(=O)O)[C@H]1CC[C@H]2[C@@H]3CC[C@@H]4C[C@H](O)CC[C@]4(C)[C@H]3CC[C@]12C	-	-	-	-	58	-	56	-	-
COc1ccc(Br)cc1CN1CCCCCCC1	-	-	-	-	-	-	.	.	.
COc1ccc(C(CNS(=O)(=O)c2ccc(NC(C)=O)c(OC)c2)N2CCCCC2)cc1 (stereo not drawn)	-	-	-	-	50	-	-	-	.
Cc1ccc2nc(SCC(=O)Nc3cccc(Cl)c3)nc(=O)n2c1	-	-	-	-	-	-	.	.	.
Cc1ccc(OCC(=O)Nc2ccc(CN3CCOCC3)cc2)cc1	-	-	-	-	70	-	-	-	.
CCn1c(/C=C/c2c(C)n(CC)c3ccccc23)nc2ccccc2c1=O	-	-	-	-	-	-	.	.	.
COc1ccc(OC)c(S(=O)(=O)N2CCC(C(=O)NCC3CCCO3)CC2)c1 (stereo not drawn)	-	-	-	-	92	-	-	-	.
Cc1cc(NO)nc(-c2ccc(Br)cc2)n1	-	-	-	-	-	-	.	.	.
C#CCOCCOCCOCCNc1nc(N2CCOCC2)nc(N2CCN(C(=O)[C@H](CCCCN)n3cc(CCC(=O)O)nn3)CC2)n1	-	-	-	-	-	-	.	.	.
CC1=NC(C(F)(F)F)(C(F)(F)F)C(C#N)=C(C)N1	-	-	-	-	56	-	-	-	.
CCOc1ccc(C(=O)Nc2cccc(-c3nc4cccnc4o3)c2)cc1Cl	-	-	-	-	83	-	-	-	.
CC(OC(=O)C1CC1)C(=O)Nc1ncc(Cl)cc1Cl (stereo not drawn)	-	-	-	-	-	-	.	.	.
COc1ccc(C(=O)Nc2ccc3c(c2)C(=O)c2ccccc2C3=O)cc1OC	-	57	-	55	66	-	-	-	.
O=C(NCc1ccccn1)C1CCN(S(=O)(=O)c2cnc[nH]2)CC1	-	-	-	-	60	-	33	-	-
O=C(C1CCN(S(=O)(=O)c2cccs2)CC1)N(c1ccccn1)C1CCCCC1	-	-	-	-	-	-	.	.	.
CN(Cc1nc(-c2ccc(Cl)cc2)no1)C(=O)CCN1C(=O)[C@H]2CC=CC[C@H]2C1=O	-	-	-	-	-	-	.	.	.
COc1ccc(NC(=O)c2cc(-c3ccco3)nc3ccccc23)cc1	-	-	-	-	-	-	.	.	.
C=CC(=O)Nc1cccc(Oc2cc(Cl)nc3[nH]ccc23)c1	-	-	-	-	-	-	.	.	.
O=C(NC1CCCCC1)NS(=O)(=O)c1ccc2c(c1)CCC2	-	-	-	-	-	-	.	.	.
CCC(=C(c1ccc(OC)cc1)c1ccc(OC)cc1)c1cn(CC(O)CN2CCN(C)CC2)c2ccccc12 (stereo not drawn)	-	-	-	-	-	-	.	.	.
COc1ccc(C(=O)NC(C)c2cnn(-c3ccccn3)c2C)o1 (stereo not drawn)	-	-	-	-	-	-	.	.	.
COc1ccc([C@H]2CC(=O)C=C(c3cccc(Cl)c3)C2)cc1	-	-	-	-	-	-	.	.	.
COc1ccc(CC(=O)NNC(=O)COc2ccc3ccccc3c2)cc1	-	-	-	-	57	-	52	-	-
